hIAP act: increases human intestinal alkaline phosphatase activity | 0.16% of 330,000 active | P09923 | purified human IAP, CDP-Star luminescence, 30 min; stronger effect = higher value; 1 = vehicle-only enzyme, 0 = enzyme-free background | activation factor at 10 µM;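 active means activation factor of the enzyme at least 2-fold when tested at 20 µM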
Target sequence (P09923 whole entry, looked up): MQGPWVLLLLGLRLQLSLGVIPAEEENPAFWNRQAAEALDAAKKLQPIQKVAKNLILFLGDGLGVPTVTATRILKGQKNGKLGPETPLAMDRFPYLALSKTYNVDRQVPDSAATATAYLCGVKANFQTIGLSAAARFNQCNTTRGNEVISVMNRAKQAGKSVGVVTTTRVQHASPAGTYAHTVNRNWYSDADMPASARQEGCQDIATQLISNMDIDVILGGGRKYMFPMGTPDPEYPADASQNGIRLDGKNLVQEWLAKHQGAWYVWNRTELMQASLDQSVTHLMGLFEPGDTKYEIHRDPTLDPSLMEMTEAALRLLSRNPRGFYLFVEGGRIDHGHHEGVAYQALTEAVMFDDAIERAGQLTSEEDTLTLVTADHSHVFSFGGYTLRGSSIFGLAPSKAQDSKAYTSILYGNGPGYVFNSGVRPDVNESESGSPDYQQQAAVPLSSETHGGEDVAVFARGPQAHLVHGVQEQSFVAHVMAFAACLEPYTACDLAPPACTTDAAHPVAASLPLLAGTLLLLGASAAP
hIAP block: human IAP inhibition. P09923. purified IAP, CDP-Star luminescence, 30 min. inhibition, % at 10 µM. 0.12% of 330,000 active. AID 2544;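 active means inhibition reaching a set limit with compound at 10 µM in the primary screen, cut at about 35% in these data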
bIAP inhibitor: intestinal alkaline phosphatase (bovine) inhibition | purified bovine IAP, CDP-star luminescence, 30 min | inhibition, % at 20 µM | 190,000 tested, under 10 active | AID 1019;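 active means over 50% inhibition of intestinal alkaline phosphatase at 20 µM in the single-dose screen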
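Incubation: 30 min reaction at room temperature / Material: purified bovine intestinal alkaline phosphatase (IAP) enzyme / Input: enzyme at 1/65,000,000 dilution / Dosing: 20 µM single dose / Signal: CDP-star luminescence signal / Reagent: CDP-star chemiluminescent phosphatase substrate, 30 µM final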
mIAP inh: mouse IAP inhibition | 0.2% of 330,000 active | purified mouse IAP, CDP-Star luminescence, 30 min | inhibition, % at 10 µM;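 active means inhibition of at least 40% at 10 µM in the primary screen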
bIAP act: increases bovine intestinal alkaline phosphatase activity. purified bovine IAP, CDP-star luminescence, 30 min; stronger effect = higher value; fold of DMSO-control signal, blank-subtracted. 0.17% of 200,000 active. activation factor at 20 µM;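 active means activation factor of 2 or more at 20 µM, a signal rise over negative controls twice the positive control's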
mIAP activ: mouse IAP activation. muIAP, CDP-Star luminescence, 30 min; stronger effect = higher value; 1 = vehicle-only enzyme signal, 0 = enzyme-free wells. activation factor at 10 µM. 0.24% of 330,000 active. AID 2805;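 active means activation factor of at least 2 at 20 µM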
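Assay system: mouse IAP enzyme / Compound: DMSO-dissolved test compounds / Timing: 30 min, room temperature / Measured by: luminescence from enzymatic CDP-Star hydrolysis / Control set: DMSO-only wells, enzyme-free buffer wells as negative control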
hIAP act conf: human IAP activation confirmation | shares compounds with hIAP act | purified IAP, CDP-Star luminescence, 30 min; stronger effect = lower value | activation (%Activity, negative = activation), % at 8.3 µM | 10% of 880 active | AID 434926;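 active means at least twofold enzyme activation in any of six single-dose repeats, which the averaged readout prints as negative percent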
Numbers stand for hits; . = inactive; / = no result shown. In the library only some 0.77% were active in any assay of this set; here they are far more common.

SMILES	hIAP act	hIAP block	bIAP inhibitor	mIAP inh	bIAP act	mIAP activ	hIAP act conf
C[C@@H](C(=O)Nc1ccc2ccccc2c1)[C@H]1C[C@]1(C)[C@H](NC(=O)OCc1ccccc1)c1ccccc1	.	.	.	.	.	.	/
O=C(c1ccco1)N(Cc1ccc(Cl)cc1)Cc1ccco1	.	38	/	.	/	.	.
Cn1cc(S(=O)(=O)Nc2cccc(F)c2)c(=O)n(C)c1=O	.	.	.	.	.	.	/
Cc1cnc(C(=O)NNC(=O)c2ccc(Br)cc2)cn1	2.2	.	/	.	/	.	.
COc1ccc(CCN2C(=O)c3ccncc3C2=O)cc1OC	2.4	.	.	.	.	.	.
O=C(O)c1nn(Cc2csc(-c3ccccc3)n2)c(=O)c2ccccc12	.	.	/	.	/	.	/
COc1cc(C(=O)OCC(=O)Nc2cccc(S(=O)(=O)N3CCCC3)c2)ccc1OCC(C)C	.	.	/	.	/	.	/
O=C(CNC(=S)N(CCCN1CCOCC1)Cc1cccs1)NCc1ccc(Cl)cc1	2.9	.	/	.	/	.	.
O=C(Nc1cccc2cccnc12)c1ccc2c(c1)OCCO2	.	.	.	.	.	.	/
CCCSc1nnc(NC(=O)CSc2sc3c(O)cc(=O)[nH]c3c2C#N)s1	.	.	/	.	/	.	/
CN(CCCS(=O)(=O)[O-])c1ccc(/C=C/c2ccc3ccccc3[n+]2C)cc1	.	.	/	.	/	.	/
COc1ccc(-n2ccn(CC(=O)Nc3ccc(OC)cc3OC)c(=O)c2=O)cc1	.	44	/	.	/	.	.
O=C(Nc1cccc(-c2cccc(F)c2)c1)C1CCN(C2CCOCC2)CC1	2.9	.	/	.	/	.	.
COc1ccccc1CNc1ncc(-c2ccccc2)n1C	.	.	/	.	/	.	/
CC(NS(=O)(=O)c1ccc(Br)s1)c1ccccc1 (stereo unspecified)	.	.	/	.	/	.	/
CCn1cc(S(=O)(=O)NCCc2ccc(F)cc2)cn1	.	.	/	.	/	.	/
O=C(Cc1coc2ccc3ccccc3c12)NCc1ccccc1	2	.	.	.	.	.	.
COc1ccc(C2=NN(C3=NN=C(N)Cc4ncnn43)C(O)(C(F)(F)F)C2)cc1 (stereo unspecified)	2.6	.	.	.	.	.	.
Cc1ccc(NC(=S)NNC(=O)c2nnn(-c3ccccc3)c2C)cc1	2.2	.	.	.	.	.	.
CC(C)[C@H](NS(=O)(=O)c1ccccc1)C(=O)Nc1ccccc1N1CCOCC1	.	.	/	.	/	.	/
C=CCn1c(=O)/c(=C\c2ccccn2)s/c1=C(/C#N)C(=O)NCC1CCCO1 (stereo unspecified)	.	.	.	.	.	.	/
O=C(CSc1ncn[nH]1)NNC(=O)c1ccccc1	2.2	.	/	.	/	.	.
COc1cccc(CC2(CO)CCCN(Cc3sc(N4CCCC4)nc3Cl)C2)c1 (stereo unspecified)	.	.	.	.	.	.	/
CC(=O)Nc1ccc(S(=O)(=O)N(C)CC(=O)NNC(=O)Cc2nc3ccccc3n2C)cc1	2.3	.	/	.	/	.	.
CCOC(=O)c1cc(CC)sc1/N=C/C1=C(O)CC(C)(C)CC1=O	.	.	.	.	.	.	/
CN(C)c1ccc(/C=C2\C(=N)N3N=C(CC(=O)N4CCCCC4)SC3=NC2=O)cc1	.	37	/	.	/	.	.
COc1cc(NC(=O)c2ccc(S(=O)(=O)N(C)c3ccccc3)cc2)cc(OC)c1	.	.	/	.	/	.	/
CSc1ccc(/C=C/C(=O)OCC(=O)c2ccc[nH]2)cc1	.	.	/	.	/	.	/
CCC(C(=O)Nc1ccc(C(=O)N2CCCC2)cc1)c1ccccc1 (stereo unspecified)	.	.	.	.	.	.	/
CC1CCCN(C(=O)C2CCN(S(=O)(=O)c3cccc4nsnc34)CC2)C1 (stereo unspecified)	.	49	/	.	/	.	.

High-throughput results as filed in PubChem.
